Consider 6 molecules from ChEMBL document CHEMBL1153560, “In vitro activities of doripenem and six comparator drugs against 423 aerobic and anaerobic bacterial isolates from infected diabetic foot wounds” (2008).

The test system of the assay is Clostridium perfringens. The experiment in a line: Antibacterial activity against Clostridium perfringens isolated from patient with diabetic foot infection assessed as percent resistant isolates after 44 to 48 hrs by agar dilution method. Format: functional. In a few lines: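 Agar dilution per CLSI M11-A7. Twofold drug dilutions made on the test day and added to molten agar. Replicator-applied inoculum of 10^5 CFU/spot. Drug-free control plates inoculated before and after each drug set. Incubation at 37°C for 44 to 48 h, anaerobic chamber. MIC taken as the lowest concentration giving no growth or a marked change in growth versus controls.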
Take `C[C@@H](O)[C@H]1C(=O)N2C(C(=O)O)=C(SCCNC=N)C[C@H]12` [IMIPENEM ANHYDROUS]: the Activity is reported as 0%.

For `C[C@@H](O)[C@H]1C(=O)N2C(C(=O)O)=C(S[C@@H]3CN[C@H](C(=O)Nc4cccc(C(=O)O)c4)C3)[C@H](C)[C@H]12` [ERTAPENEM], the Activity was found to be 0%. With `C[C@@H](O)[C@H]1C(=O)N2C(C(=O)O)=C(S[C@@H]3CN[C@H](CNS(N)(=O)=O)C3)[C@H](C)[C@H]12` [DORIPENEM] the figure was 0%; with `CCC[C@@H]1C[C@@H](C(=O)N[C@@H]([C@H]2O[C@H](SC)[C@H](O)[C@@H](O)[C@H]2O)[C@H](C)Cl)N(C)C1` [CLINDAMYCIN], 0%. Next, `C[C@@H](O)[C@H]1C(=O)N2C(C(=O)O)=C(S[C@@H]3CN[C@H](C(=O)N(C)C)C3)[C@H](C)[C@H]12` [MEROPENEM]: 0%; `Cc1ncc([N+](=O)[O-])n1CCO` [METRONIDAZOLE]: 0%.
